Test results from publication PMC4714923 (Biochemistry, 2015).

What was measured:
[1] = molecular target: T1, CHIP (Homo sapiens, UniProt Q9UNE7); test: FP binding of C-terminal Hsp70/90 tracers to CHIP; conditions: pH 7.4, full-length CHIP
T1 sequence (Q9UNE7 1-303): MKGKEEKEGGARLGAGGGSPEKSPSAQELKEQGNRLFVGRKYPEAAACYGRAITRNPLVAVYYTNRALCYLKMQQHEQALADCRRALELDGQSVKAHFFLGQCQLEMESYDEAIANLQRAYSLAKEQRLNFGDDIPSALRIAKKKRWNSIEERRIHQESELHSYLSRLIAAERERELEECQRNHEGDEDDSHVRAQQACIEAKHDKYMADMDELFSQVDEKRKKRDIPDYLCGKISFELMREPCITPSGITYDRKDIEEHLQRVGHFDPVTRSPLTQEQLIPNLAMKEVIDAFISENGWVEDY

[2] = molecular target: Hop (Homo sapiens, UniProt P31948); test: FP binding of C-terminal Hsp70/90 tracers to Hop
Sequence of Hop (P31948 whole entry): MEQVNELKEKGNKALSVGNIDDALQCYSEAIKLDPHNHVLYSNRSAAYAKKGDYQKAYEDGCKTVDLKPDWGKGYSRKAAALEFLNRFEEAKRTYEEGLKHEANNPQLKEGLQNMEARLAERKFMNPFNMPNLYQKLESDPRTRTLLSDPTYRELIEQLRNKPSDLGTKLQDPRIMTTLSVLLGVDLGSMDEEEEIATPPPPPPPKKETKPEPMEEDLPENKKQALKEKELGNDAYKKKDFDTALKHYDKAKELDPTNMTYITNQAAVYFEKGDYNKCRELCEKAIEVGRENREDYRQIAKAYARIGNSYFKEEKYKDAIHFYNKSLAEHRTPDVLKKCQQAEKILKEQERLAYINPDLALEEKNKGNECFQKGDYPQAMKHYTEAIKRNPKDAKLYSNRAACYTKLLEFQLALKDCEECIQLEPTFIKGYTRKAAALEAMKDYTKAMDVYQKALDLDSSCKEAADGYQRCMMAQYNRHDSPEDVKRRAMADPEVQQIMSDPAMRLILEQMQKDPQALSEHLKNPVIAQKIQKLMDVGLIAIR
Summary of the method: (§1)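 Full-length human protein, made in E. coli BL21(DE3) and Ni-NTA purified (DnaJC7 kept its His-tag; Hop and FKBP52 were TEV-cleaved and gel-filtered). Twofold dilutions (0–125 μM final) with 20 nM N-terminal 5-Fam-aminohexanoyl C-terminal Hsp70/90 peptide in 50 mM HEPES, 75 mM NaCl, 0.001% Triton X-100, pH 7.4. 30 min at RT, dark. FP (ex 485/em 530 nm) isotherms. ≥2 runs in triplicate, mean ± SEM.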

[3] = molecular target: T2, DnaJC7 (Homo sapiens, UniProt Q99615); test: FP binding of C-terminal Hsp70/90 tracers to DnaJC7; conditions: pH 7.4, full-length DnaJC7
T2 sequence (Q99615 1-494): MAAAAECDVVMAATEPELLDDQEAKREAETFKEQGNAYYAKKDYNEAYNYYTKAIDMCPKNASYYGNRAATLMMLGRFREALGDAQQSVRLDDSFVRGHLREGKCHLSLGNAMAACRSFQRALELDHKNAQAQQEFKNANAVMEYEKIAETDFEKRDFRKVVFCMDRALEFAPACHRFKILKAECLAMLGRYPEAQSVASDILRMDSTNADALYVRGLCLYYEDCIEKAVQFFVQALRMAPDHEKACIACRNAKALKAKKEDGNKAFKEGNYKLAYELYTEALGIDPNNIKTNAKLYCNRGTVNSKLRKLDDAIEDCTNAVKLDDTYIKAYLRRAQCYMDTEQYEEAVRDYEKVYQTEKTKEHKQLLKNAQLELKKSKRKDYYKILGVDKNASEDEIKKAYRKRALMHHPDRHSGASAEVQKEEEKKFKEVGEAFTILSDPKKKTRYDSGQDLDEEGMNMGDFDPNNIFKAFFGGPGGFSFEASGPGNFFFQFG
Summary of the method: as §1

[4] = molecular target: T3, FKBP51 (Homo sapiens, UniProt Q13451); test: FP binding of C-terminal Hsp70/90 tracers to FKBP51; conditions: pH 7.4, full-length FKBP51
T3 sequence (Q13451 1-457): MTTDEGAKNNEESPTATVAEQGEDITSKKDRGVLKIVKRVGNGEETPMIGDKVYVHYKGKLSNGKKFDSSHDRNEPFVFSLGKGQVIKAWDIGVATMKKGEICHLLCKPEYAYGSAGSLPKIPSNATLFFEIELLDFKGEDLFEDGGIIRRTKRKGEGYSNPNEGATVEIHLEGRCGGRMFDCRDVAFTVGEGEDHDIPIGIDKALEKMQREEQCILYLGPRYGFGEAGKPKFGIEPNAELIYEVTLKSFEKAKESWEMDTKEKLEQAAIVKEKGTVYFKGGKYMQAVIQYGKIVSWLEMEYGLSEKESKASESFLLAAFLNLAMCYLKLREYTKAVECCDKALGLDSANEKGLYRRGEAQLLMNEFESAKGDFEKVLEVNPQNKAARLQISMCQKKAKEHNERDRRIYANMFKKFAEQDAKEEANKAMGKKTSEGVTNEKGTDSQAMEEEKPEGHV

[5] = molecular target: T4, FKBP52 (Homo sapiens, UniProt Q02790); test: FP binding of C-terminal Hsp70/90 tracers to FKBP52; conditions: pH 7.4, full-length FKBP52
T4 sequence (Q02790 1-459): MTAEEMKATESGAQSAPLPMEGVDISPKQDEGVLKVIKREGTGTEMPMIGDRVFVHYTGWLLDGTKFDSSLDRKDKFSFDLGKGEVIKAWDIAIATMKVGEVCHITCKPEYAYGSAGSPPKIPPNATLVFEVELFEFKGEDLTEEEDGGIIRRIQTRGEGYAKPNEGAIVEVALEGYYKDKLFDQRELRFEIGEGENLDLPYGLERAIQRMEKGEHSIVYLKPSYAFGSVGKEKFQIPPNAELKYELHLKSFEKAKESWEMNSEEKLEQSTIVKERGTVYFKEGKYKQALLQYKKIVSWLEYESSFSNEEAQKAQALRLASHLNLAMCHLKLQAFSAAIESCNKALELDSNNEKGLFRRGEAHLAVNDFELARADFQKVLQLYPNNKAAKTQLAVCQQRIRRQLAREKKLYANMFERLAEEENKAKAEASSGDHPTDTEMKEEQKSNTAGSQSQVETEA
Summary of the method: as §1

Substance	decrease in affinity versus wt tracer [1]	enhanced binding versus wt tracer ([2]; pH 7.4, pseudophosphorylated tracer)	binding to DnaJC7 (in words) [3]	binding to FKBP51 (in words) [4]	binding to FKBP52 (in words) [5]	binding to CHIP (in words) [1]	binding to Hop (in words) ([2]; pH 7.4, full-length Hop)
Fam-DDTERMEEVD	more than 8 fold	~ 2 fold	unaffected	unaffected	unaffected	–	–
Fam-DVEEM	–	–	no affinity	no affinity	no affinity	no affinity	no affinity
